# Data as given in PubChem BioAssay AID504649 (Molecular Libraries Program, Specialized Chemistry Center, …, 2011).
# Calls of active or inactive are those of the source.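 How the source made its calls: active means half-maximal inhibitory concentration IC50 of 10 µM or lower; inactive means the rest.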
# Molecular target: Transitional endoplasmic reticulum ATPase (Homo sapiens) (UniProt P55072)
# Assay: blockers of VCP-dependent reporter clearance – imaging, HeLa, UbG76V-GFP, round 3, SAR follow-up (AID 504649)
# Settings: HeLa UbG76V-GFP degradation; for inhibition: at 20 µM (top of the series)
# In short: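 Assay system: HeLa cells expressing UbG76V-GFP proteasome degradation reporter; times: MG132 pre-treatment 1 h, GFP imaging 70–170 min into chase; measured by: imaged GFP fluorescence intensity, ~500 cells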
# Sequence of Transitional endoplasmic reticulum ATPase (Homo sapiens) (P55072 whole entry, looked up): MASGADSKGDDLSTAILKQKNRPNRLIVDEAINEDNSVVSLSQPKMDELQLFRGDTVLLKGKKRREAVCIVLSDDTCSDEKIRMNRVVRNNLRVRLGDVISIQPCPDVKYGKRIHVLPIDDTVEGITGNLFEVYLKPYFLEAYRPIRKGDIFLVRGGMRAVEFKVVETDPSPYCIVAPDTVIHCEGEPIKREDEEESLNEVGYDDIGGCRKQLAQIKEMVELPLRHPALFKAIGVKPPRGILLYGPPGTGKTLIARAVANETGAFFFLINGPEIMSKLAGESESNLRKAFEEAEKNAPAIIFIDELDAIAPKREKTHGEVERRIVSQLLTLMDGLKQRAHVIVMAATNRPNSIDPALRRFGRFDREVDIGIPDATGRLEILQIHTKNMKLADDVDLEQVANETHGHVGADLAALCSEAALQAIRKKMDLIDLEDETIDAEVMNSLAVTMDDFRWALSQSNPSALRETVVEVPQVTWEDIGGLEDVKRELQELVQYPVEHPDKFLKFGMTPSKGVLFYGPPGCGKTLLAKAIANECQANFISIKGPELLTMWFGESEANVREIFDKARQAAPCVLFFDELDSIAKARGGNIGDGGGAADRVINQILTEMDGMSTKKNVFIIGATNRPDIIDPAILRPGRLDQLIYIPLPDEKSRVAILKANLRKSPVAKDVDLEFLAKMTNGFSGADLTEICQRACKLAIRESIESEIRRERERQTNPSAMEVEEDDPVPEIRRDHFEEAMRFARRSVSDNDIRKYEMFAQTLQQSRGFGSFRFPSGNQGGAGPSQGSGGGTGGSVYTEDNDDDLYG
IC50,inhibition,SMILES
5.3 µM,–,CCN(CC)CCOc1cccc2c(NCc3ccccc3)nc(N3CCOc4ccccc43)nc12
inactive,–,COc1cccc2c(NCc3cccc(N(C)C)c3)nc(N3CCOc4ccccc43)nc12
7.3 µM,–,COc1cccc2c(NCc3ccc(O)cc3)nc(N3CCOc4ccccc43)nc12
8.2 µM,–,COc1cccc2c(NCC3CCCCC3)nc(N3CCOc4ccccc43)nc12
6 µM,–,COc1cccc2c(NCc3ccccc3O)nc(N3CCOc4ccccc43)nc12
3.3 µM,–,COc1cccc2c(NCc3ccccc3)nc(N3CCOc4ccccc43)nc12
3.7 µM,–,COc1cccc2c(NCc3ccc(F)cc3)nc(N3CCOc4ccccc43)nc12
3 µM,–,COc1cccc2c(NCc3cccs3)nc(N3CCOc4ccccc43)nc12
inactive,–,COc1cccc2c(NCc3ccccn3)nc(N3CCNc4ccccc43)nc12
4.5 µM,–,COc1cccc2c(NCc3ccccc3N(C)C)nc(N3CCOc4ccccc43)nc12
inactive,–,COc1cccc2c(NCc3ccccn3)nc(N3CCOc4ccccc43)nc12
7.7 µM,–,Oc1cccc2c(NCc3ccccc3)nc(N3CCOc4ccccc43)nc12
1.8 µM,–,COc1cccc2c(NCc3ccccc3)nc(NCc3cccs3)nc12
3.8 µM,–,OCCOc1cccc2c(NCc3ccccc3)nc(N3CCOc4ccccc43)nc12
7.7 µM,–,N#CCOc1cccc2c(NCc3ccccc3)nc(N3CCOc4ccccc43)nc12
> 20 µM (inactive),–,COc1cccc2c(NCc3cncs3)nc(N3CCOc4ccccc43)nc12
3.7 µM,–,COc1cccc2c(NCc3ccccc3)nc(N3CCNc4ccccc43)nc12
6.5 µM,–,COCCOc1cccc2c(NCc3ccccc3)nc(N3CCOc4ccccc43)nc12

# The remaining lines, values behind:
SMILES,IC50,inhibition
c1ccc(CNc2nc(N3CCc4ccccc4C3)nc3ccccc23)cc1,7 µM,–
Nc1nc2ccccc2n1-c1nccc(NCc2ccccc2)n1,inactive,–
c1ccc2c(c1)OCCN2c1nc(N2CCOc3ccccc32)c2ccccc2n1,8.1 µM,–
COc1ccc2c(c1)nc(N)n2-c1nc(NCc2ccccc2)c2cccc(OC)c2n1,0.96 µM,–
COc1cccc2c(NCc3ccccc3)nc(-n3c(N)nc4cc(F)ccc43)nc12,6.8 µM,–
COc1cccc2c(NCc3ccccc3)nc(Nc3cccc(Cl)c3)nc12,5.4 µM,–
COc1ccc(-c2cccc3c(NCc4ccccc4)nc(N4CCOc5ccccc54)nc23)cc1,9 µM,–
COc1cccc2c(NCc3ccccc3)nc(Nc3nc4ccccc4n3C)nc12,7.8 µM,–
COc1cccc2c(NCc3ccccc3)nc(Nc3nc4ccccc4s3)nc12,inactive,–
COc1cccc2c(NCc3ccccc3)nc(-n3c(N)nc4c(F)cccc43)nc12,5.4 µM,–
COc1cccc2c(NCc3ccccc3)nc(NC(N)=O)nc12,–,inactive
c1ccc(CNc2nc(N3CCOc4ccccc43)nc3c2CCCC3)cc1,3.5 µM,–
COc1cccc2c(NCc3ccccc3)nc(NCC3CCCCC3)nc12,4.2 µM,–
COc1cccc2c(NCc3ccccc3)nc(NC(C)c3ccccc3)nc12 (stereo not given),2.1 µM,–
COc1cccc2c(NCc3ccccc3)nc(-n3c(N)nc4ccccc43)nc12,0.9 µM,–
c1ccc(CNc2nc(N3CCOc4ccccc43)nc3ccsc23)cc1,6.4 µM,–
COc1cccc2c(NCc3ccccc3)nc(NCc3cncs3)nc12,inactive,–
COc1cccc2c(NCc3ccccc3)nc(-n3c(N)nc4cc(C)c(C)cc43)nc12,–,inactive
COc1cccc2c(NCc3ccccc3)nc(N(C)Cc3ccccc3)nc12,> 20 µM (inactive),–

SMILES,IC50,inhibition
COc1cccc2c(NCc3ccccc3)nc(-n3c(=O)oc4ccccc43)nc12,5 µM,–
Clc1ccccc1-c1nc(N2CCCc3ccccc32)c2ccccc2n1,inactive,–
CN(c1ccccc1)c1nc(NCc2ccccc2)c2ccccc2n1,9.2 µM,–
COc1cccc2c(NCc3ccccc3)nc(Nc3ccccc3O)nc12,2.8 µM,–
Nc1nc2ccccc2n1-c1nc(NCc2ccccc2)c2ccccc2n1,2.9 µM,–
c1ccc(CNc2nc(N3CCOc4ccccc43)nc3c(-c4ccccc4)cccc23)cc1,5 µM,–
COc1cccc2c(NCc3ccccc3)nc(N3CCN(C)c4ccccc43)nc12,7.8 µM,–
CC(C)Nc1nc(Nc2cccc(Cl)c2)nc2ccccc12,inactive,–
COc1cccc2c(NCc3ccccc3)nc(-n3cnc4ccccc43)nc12,–,inactive
COc1cccc2c(NCc3ccccc3)nc(-n3c(N)nc4cc(Cl)c(Cl)cc43)nc12,> 20 µM (inactive),–
COc1cccc2c(NCc3ccccc3)nc(Nc3cccc(F)c3)nc12,4.8 µM,–
COc1cccc2c(NCc3ccccc3)nc(N3CCN(C(C)=O)CC3)nc12,> 20 µM (inactive),–
COc1cccc2c(NCc3ccccc3)nc(-n3c(N)nc4cc(C)ccc43)nc12,2.5 µM,–
Nc1nc2ccccc2n1-c1nc2c(c(NCc3ccccc3)n1)CCCC2,1.8 µM,–
COc1cccc2c(NCc3ccccc3)nc(Nc3cc(C)cc(F)c3)nc12,7.1 µM,–
Cc1nc(N2CCOc3ccccc32)nc(NCc2ccccc2)c1C,inactive,–
COc1cccc2c(NCc3ccccc3)nc(N3CCN(C(C)=O)c4ccccc43)nc12,8 µM,–
COc1cccc2c(NCc3ccccc3)nc(-n3c(N)nc4c(C)cccc43)nc12,2.6 µM,–
